Laboratory results: PubChem BioAssay
Activity calls are given as the source filed them.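 Rule for the calls: active = calcium signal ratio cut to more than 3 SD under the fully stimulated control mean yet still positive, in both repeats and the primary screen; inactive = the rest.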

Biological target: Short transient receptor potential channel 4 (Mus musculus) (UniProt Q9QUQ5)
Test: inhibitors of mouse TRPC4 channel, confirmation, cell-based, second round, Fluo4, HEK293 TRPC4beta/mu-opioid, 1 µM (AID 2637)
Settings: Fluo4 calcium flux, DAMGO, at 1 µM
Method in brief: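 Doses: 1 µM single point / Material: HEK293 cells with TRPC4beta plus mu-opioid receptor / Control set: DAMGO ECmax control wells and wells without test compound / Schedule: dye loading 45 min room temperature, compound pre-incubation 110 s / Measured by: kinetic Fluo4 Ca2+ fluorescence reading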

Short transient receptor potential channel 4 (Mus musculus), sequence (Q9QUQ5 whole entry, looked up): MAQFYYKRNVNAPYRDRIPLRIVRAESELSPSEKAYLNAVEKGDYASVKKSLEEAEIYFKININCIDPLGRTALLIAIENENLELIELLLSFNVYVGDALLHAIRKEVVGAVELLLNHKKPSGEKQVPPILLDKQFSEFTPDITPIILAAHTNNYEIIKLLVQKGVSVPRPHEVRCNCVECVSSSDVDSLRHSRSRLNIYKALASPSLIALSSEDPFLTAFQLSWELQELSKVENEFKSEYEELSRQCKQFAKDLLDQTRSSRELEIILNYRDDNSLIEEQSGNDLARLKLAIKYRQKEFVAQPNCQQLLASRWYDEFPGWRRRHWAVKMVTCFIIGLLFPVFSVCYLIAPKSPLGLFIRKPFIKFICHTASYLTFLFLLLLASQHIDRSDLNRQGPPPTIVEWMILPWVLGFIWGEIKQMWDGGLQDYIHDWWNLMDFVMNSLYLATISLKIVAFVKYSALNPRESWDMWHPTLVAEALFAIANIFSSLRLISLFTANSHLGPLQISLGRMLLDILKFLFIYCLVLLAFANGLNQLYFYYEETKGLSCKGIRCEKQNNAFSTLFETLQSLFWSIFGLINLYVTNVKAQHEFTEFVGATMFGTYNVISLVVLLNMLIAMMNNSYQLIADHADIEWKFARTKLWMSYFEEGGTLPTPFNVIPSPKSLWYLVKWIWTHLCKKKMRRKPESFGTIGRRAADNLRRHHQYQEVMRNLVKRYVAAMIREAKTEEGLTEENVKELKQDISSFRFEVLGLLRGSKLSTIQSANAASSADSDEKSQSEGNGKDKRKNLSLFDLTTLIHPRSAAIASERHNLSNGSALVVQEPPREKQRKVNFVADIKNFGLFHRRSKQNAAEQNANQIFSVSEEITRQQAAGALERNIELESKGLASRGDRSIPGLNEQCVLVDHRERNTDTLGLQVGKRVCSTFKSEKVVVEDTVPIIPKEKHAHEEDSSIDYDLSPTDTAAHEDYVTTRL

outcome, inactive:
COc1ccc(C(CNC(=O)COc2ccccc2OC)N(C)C)cc1OC (centres undefined)
COc1ccc(C(CNC(=O)CCOc2ccccc2)N(C)C)cc1 (centres undefined)
CN(C)C(CNc1ccc(C(F)(F)F)cn1)c1ccccc1 (centres undefined)
Fc1ccc(-n2cc(CNCCc3cccnc3)c(-c3ccccc3Cl)n2)cc1
CCOC(=O)c1ccc(NC(=O)NCCc2cnc[nH]2)cc1
CN1CCN(C(=O)c2cccn(Cc3c(Cl)cccc3Cl)c2=O)CC1
Cc1sc2ncnc(NCC(c3ccccc3)N(C)C)c2c1C (centres undefined)
O=C(O)C1C2C=CC(C2)C1C(=O)N1CCN(C/C=C/c2ccccc2)CC1 (centres undefined)
CCCCN(CC)CCNC(=O)c1cc2c(-c3ccc(Cl)cc3)nn(C)c2s1
O=C(Nc1ccncc1)c1ccc(Cl)c(S(=O)(=O)N2CCc3ccccc32)c1
CC(=O)OCC[N+](C)(C)C
COc1ccc(CCN(C)C(=O)C2CCCN(C3CCN(Cc4ccccc4)CC3)C2)cc1OC (centres undefined)
Cc1cc(C)cc(NC(=S)N2CCN(c3ncc(C(F)(F)F)cc3Cl)CC2)c1
COc1ccc(C(CNC(=O)Cc2ccc(-c3ccccc3)cc2)N(C)C)cc1 (centres undefined)
O=c1c(Cc2ccccc2)c(O)ccn1CCc1cnc[nH]1
COc1ccc(C(=O)NNC(=S)NC(=O)c2cccs2)cc1
CCC(=O)NC(C)C(c1cccs1)N1CCN(c2ccccc2)CC1 (centres undefined)
NCCCNC(=O)c1cc2ccccc2[nH]1
Cn1c2ccccc2c(=O)c2c(=O)n(C3CCCCC3)c(-c3ccco3)nc21
COc1ccc(-n2c3c(cc(C(=O)NNc4ccccc4)c2=O)C(=O)CC(C)(C)C3)cc1
O=C(c1sc2ccccc2c1Cl)N(Cc1ccccc1)C1CCS(=O)(=O)C1 (centres undefined)
CN(C)C(CNC(=S)Nc1ccc(Cl)cc1)c1cccnc1 (centres undefined)
O=C1/C(=C\c2cc([N+](=O)[O-])ccc2O)SC(=S)N1Cc1ccc(Cl)cc1
Cc1ccc(C(=O)NNC(=S)NC(=O)COc2ccccc2)cc1
CCCCCc1c(O)nc(SCCN(C)C)[nH]c1=O
CC1CC(C)CN(CCCNS(=O)(=O)c2cc(Br)cc3c2N(C(=O)C2CC2)CC3)C1 (centres undefined)
CN1C2C=C(N(CCc3ccccc3)C(=O)c3ccc(Cl)cc3)CC1CC2 (centres undefined)
Cc1ccccc1C(=O)NNC(=S)NC(=O)COc1ccccc1
CCOC(=O)C1(CC2CCCCO2)CCN(Cc2cc(F)ccc2-n2cccn2)CC1 (centres undefined)
Cc1ccc(NC(=O)CCN2CCC(Cc3ccccc3)CC2)cc1
CCCn1ncc(CN2CCC(n3nccc3NC(=O)CCc3ccccc3)CC2)c1C
Cc1sc2ncnc(NCC(c3ccco3)N(C)C)c2c1C (centres undefined)
CCCN(CCC)CCNC(=O)CCC(=O)Nc1ccc2nc(N3CCOCC3)cc(C)c2c1
CCN1CCN(c2c(Cl)cccc2NC(=O)c2ccc([N+](=O)[O-])cc2)CC1
CN1CCN(c2ccc(NC(=O)c3ccc(-c4cccc([N+](=O)[O-])c4)o3)cc2)CC1
OCCC1CN(Cc2ccccc2-c2ccco2)CCN1Cc1ccccc1 (centres undefined)
CN(C)C(CNC(=O)NC1CCCCC1)c1cccnc1 (centres undefined)
O=C1S/C(=C\c2ccc(N3CCOCC3)o2)C(=O)N1Cc1c(F)cccc1Cl
COCCCn1c(N)c(-c2nc3ccccc3n2C)c2nc3ccccc3nc21
